Assay outcomes as filed in PubChem BioAssay.
ROMK primary: ROMK potassium channel modulators, primary screen, cell-based, thallium flux, MLSMR library | B-score at 10 µM | 130,000 tested, 2% active | Tet-inducible ROMK, thallium flux fluorescence; actives lie on both sides;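 active = signal ratio slope over the read window, or its plate-corrected B-score, at least 3 SD from the plate mean, either direction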;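 also: B-score of the F/F0 ratio slope over 7 to 12 s after thallium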
Diaphorase act: compounds boosting diaphorase resazurin reduction – biochemical, uHTS, resorufin fluorescence, counter-screen for diaphorase-coupled primary assays, primary screen; Diaphorase/resazurin coupled assay, 16 min; hits give high values; 1 = vehicle wells, 0 = NADH-free wells; activation factor at 20 µM; 190,000 tested, 0.005% active;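 active = diaphorase activity raised at least twofold by the compound at 20 µM; inactive = activation factor below 2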
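Material: Clostridium kluyveri diaphorase, purified enzyme; Quantity: enzyme 0.07 U/mL final; Medium: HEPES pH 7.4 buffer with MgCl2 and Tween 20; Dosing: single compound dose of 20 µM, 1% DMSO final; Schedule: 16 min reaction at room temperature; Measured by: red resorufin fluorescence at 544/590 nm excitation/emission.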
Cl transport mod: KCC2 cotransporter modulators, thallium flux, primary screen, cell-based, HEK293 KCC2, FluoZin-2 fluorescence, MLSMR. B-score of Tl+ flux slope (higher = more flux/activation; lower = inhibition) at 10 µM. AID 1456, 2008. 190,000 tested, 2.2% active. KCC2 cells, thallium flux FluoZin-2 fluorescence;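 active = thallium flux slope and its plate-corrected score both differing from the plate sample mean at a set confidence after two filtering rounds, in either direction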;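 also: slope of fluorescence scaled to starting intensity during 10 to 20 s after thallium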
Target sequence (Q9H2X9 whole entry, looked up): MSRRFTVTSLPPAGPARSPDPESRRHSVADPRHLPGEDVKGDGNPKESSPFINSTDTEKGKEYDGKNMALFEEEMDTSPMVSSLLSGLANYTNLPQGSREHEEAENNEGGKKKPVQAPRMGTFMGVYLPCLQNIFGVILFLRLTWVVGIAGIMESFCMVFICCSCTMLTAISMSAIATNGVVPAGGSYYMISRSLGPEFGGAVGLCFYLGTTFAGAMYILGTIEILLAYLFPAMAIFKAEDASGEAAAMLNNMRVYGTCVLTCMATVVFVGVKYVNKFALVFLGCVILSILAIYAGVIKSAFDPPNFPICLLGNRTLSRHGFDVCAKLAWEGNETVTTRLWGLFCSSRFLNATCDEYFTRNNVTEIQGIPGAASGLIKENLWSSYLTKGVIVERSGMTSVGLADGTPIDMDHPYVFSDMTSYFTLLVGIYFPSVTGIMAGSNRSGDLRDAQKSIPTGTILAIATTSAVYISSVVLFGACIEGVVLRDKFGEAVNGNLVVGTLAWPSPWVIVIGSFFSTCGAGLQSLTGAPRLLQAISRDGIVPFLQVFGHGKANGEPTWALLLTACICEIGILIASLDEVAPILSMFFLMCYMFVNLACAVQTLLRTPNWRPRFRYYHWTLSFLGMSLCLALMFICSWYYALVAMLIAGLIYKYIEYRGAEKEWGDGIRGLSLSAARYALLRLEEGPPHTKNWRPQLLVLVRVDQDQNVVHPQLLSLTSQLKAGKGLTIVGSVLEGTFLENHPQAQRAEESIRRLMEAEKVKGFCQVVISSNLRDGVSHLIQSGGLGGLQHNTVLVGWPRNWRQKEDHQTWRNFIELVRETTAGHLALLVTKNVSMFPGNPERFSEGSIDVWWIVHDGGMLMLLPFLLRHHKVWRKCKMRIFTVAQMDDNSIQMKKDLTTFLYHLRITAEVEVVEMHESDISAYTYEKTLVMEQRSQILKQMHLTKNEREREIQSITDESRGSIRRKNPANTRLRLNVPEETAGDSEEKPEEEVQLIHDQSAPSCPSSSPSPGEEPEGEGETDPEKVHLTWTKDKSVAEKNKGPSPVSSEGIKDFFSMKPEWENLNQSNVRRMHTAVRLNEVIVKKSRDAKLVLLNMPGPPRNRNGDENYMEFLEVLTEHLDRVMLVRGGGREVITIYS
Lmaj promast: Leishmania major promastigote growth inhibition, primary screen; Leishmania major promastigotes, resazurin fluorescence viability; inhibition, % at 10 µM; 200,000 tested, 9% active; in the data active = inhibition above about 50%;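 also: promastigotes grown with compound for 44 hours at 28 °C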
WT yeast gro inh: growth inhibition of WT strain, primary screen, mitochondrial fusion inhibitor project, WT and mutant strains, chemical genetic. mitochondrial fusion phenotypic screen. inhibition, % at 10 µM. 190,000 tested, 2.1% active. AID 1362, 2008; in the data active = inhibition above about 58%; tested in S. cerevisiae
Diaphorase inh: diaphorase inhibitors and chemical oxidizers, primary screen, counter-screen for diaphorase-coupled primary assays, biochemical, uHTS, resorufin fluorescence. diaphorase resazurin-to-resorufin fluorescence, NADH, 16 min; bacterial (C. kluyveri) enzyme, not human. inhibition, % at 20 µM. 190,000 tested, 0.69% active;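 active = primary screen inhibition at 20 µM above a set limit, cut at about 50% in these data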;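 also: plate controls were DMSO with full reaction for no effect and wells lacking NADH for full effect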
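System: Diaphorase enzyme from Clostridium kluyveri | Amount: Enzyme working solution with 0.14 U/mL diaphorase | Benchmarks: No-NADH positive control and DMSO neutral control | Signal: Fluorescence of resorufin formed from resazurin, Ex 544/Em 590 nm | Schedule: 16-min room-temperature incubation before reading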
ROMK retest: ROMK channel modulator hit retest, confirmation, cell-based, thallium flux, duplicate, resupplied hits; shares compounds with ROMK primary; fluorescence ratio; hits give low values; normalized thallium flux (F/F0 slope) at 10 µM; 3,000 tested, 54% active;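 active = Flux at 10 µM at least 3 SD below or above vehicle control mean in one or both replicates; inconclusive = no clear call, values can overlap the other calls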
* marks the source's active call; other numbers are inactive results; ? = inconclusive; / = not tested or not shown. Rows were chosen to be rich in hits. Some 12% of all compounds tested hit in one or more screens of this group.

SMILES	ROMK primary	Diaphorase act	Cl transport mod	Lmaj promast	WT yeast gro inh	Diaphorase inh	ROMK retest
O=C1C=C(Nc2ccc(Cl)cc2)CC(c2ccccc2)C1 (stereo not given)	0.122	0.9	-0.318	3.2	9.8	9.7	/
CCOc1ccc2noc3c2c1C(=O)c1ccccc1-3	/	0.7	/	3.2	14.9	29.5	/
Cc1cc(Cl)ccc1OC(C)C(=O)Nc1ccccc1N1CCOCC1 (stereo not given)	/	0.7	-0.736	26.4	72.8*	26.5	?
Cc1ccc(S(=O)(=O)c2c(C(=O)c3ccccc3)cnc3cc4c(cc23)OCCO4)cc1	/	0.9	-0.0126	47.7	-0.7	6.2	/
CCC(=O)N(C)CCc1cc2c(c(OC)c1/C=N/NC(=O)c1ccncc1)OCO2	-2.01*	/	-0.753	/	/	/	0.0718
Cc1ccc(NCc2cccnc2)c(Br)c1	-0.975	0.9	1.27	-3.3	15.1	12.2	/
C/C(=N/NC(=O)CNc1ccc(Cl)cc1C)c1ccc(C)cc1	11.9*	0.9	1.72	-1.7	-8.4	6.3	0.0782
CNc1nc(SCc2ccccc2)nc(N2CCOCC2)n1	/	0.8	/	41.0	33.3	21.6	/
CCCNC(=S)Nc1cccc(C(F)(F)F)c1	-0.571	0.9	0.415	71.3*	12.1	13.0	?
N#C[C@H]1[C@H](c2ccccc2)[C@](C#N)(C(=O)c2ccccc2)[C@@H]2C=Cc3ccccc3N21	-2.84*	0.9	-0.414	47.8	63.1*	8.2	0.0742
COc1ccc(CCC(C)NC2C3CC4CC(C3)CC2C4)cc1 (stereo not given)	/	1	0.503	14.3	19.1	1.4	0.0571*
CCN1C(=O)c2cccc3c(S(=O)(=O)Nc4ccncc4)ccc1c23	2.3*	0.8	0.582	-3.3	0.6	18.9	0.0764
CCOC(=O)N1CCN(C(=O)COc2ccc(Cl)c(C)c2)CC1	-3.62*	0.9	0.6	-8.7	-12.2	6.1	0.0584*
CCc1ccc(-n2c(SCC(=O)Nc3cccc(S(=O)(=O)NC4=NCCCCC4)c3)nc3ccccc3c2=O)cc1	-2.68*	0.8	1.28	18.2	-8.1	17.3	?
CCCNC(=O)c1nnsc1S(=O)c1ccc(Cl)cc1 (stereo not given)	-6.4*	1	0.357	100.4*	85.5	2.3	0.0553*
CC(Oc1ccc(Cl)cc1Cl)C(=O)N/N=C1\CCCc2ccccc21 (stereo not given)	/	0.9	0.64	3.1	6.7	7.9	/
N#C/C(=C\C1=C(N2CCOCC2)C(=C/c2cccc([N+](=O)[O-])c2)/CC1)C(=O)Nc1ccccc1F	-3.35*	0.8	-0.464	-5.6	13.4	20.6	0.0606*
COc1ccc(C2(O)CCN(CCCCOc3ccccc3)CC2)cc1	-4.61*	1	-0.541	95.3*	32.1	-1.6	0.0609*
CC(OC(=O)c1cn(-c2ccccc2)nc1-c1cccnc1)C(N)=O (stereo not given)	-1.39	1.1	0.896	-4.0	-1.9	-8.0	/
Cc1csc2c(N3CCN(C(=S)Nc4ccc(F)cc4F)CC3)ncnc12	-3.3*	/	-1.46	/	/	/	0.0609*
COCCNC(=S)Nc1ccc2[nH]c(=O)[nH]c2c1	1.81*	0.6	1.62	2.7	-2.3	35.4	0.0723
C=CCN(Cc1nc(-c2cc(OC)ccc2OC)oc1C)C1CCS(=O)(=O)C1 (stereo not given)	/	/	0.275	26.0	-6.6	/	/
O=C(C1=C[C@@H](c2ccc3c(c2)OCO3)C[C@@H](OCc2ccc(CO)cc2)O1)N1CCOCC1	/	0.8	0.0295	6.9	-0.6	22.2	/
O=c1[nH]c2ccccc2nc1/C=C(\O)c1cccs1	-2.53*	1.2	-0.144	2.5	4.0	-15.4	0.0455*
O=C(Cc1ccccc1)N/N=C/c1ccc(-c2ccc([N+](=O)[O-])cc2)o1	/	0.9	-0.132	35.0	-5.6	12.8	/
SMILES	ROMK primary	Diaphorase act	Cl transport mod	Lmaj promast	WT yeast gro inh	Diaphorase inh	ROMK retest
CCCc1cn(S(=O)(=O)c2ccc(OC)cc2OC)nc1N	-0.309	1	/	-1.9	-4.9	3.6	/
O=C(Cc1cccs1)NCCc1csc(-c2ccccc2)n1	/	/	-1.83	/	/	/	/
Cc1ccc2[nH]c(-c3cccc(F)c3)cc(=O)c2c1	3.07*	0.9	-0.0492	1.6	-1.9	10.8	0.0834
O=c1cc(-c2cccc(F)c2)[nH]c2ccccc12	3.66	0.9	0.0258	-2.8	-12.2	14.9	/
O=C(CCC(=O)N1CCOCC1)c1ccc(F)cc1	-0.0504	0.9	-0.037	-3.4	3.6	5.7	/
Cc1ccc(-c2cc(C(=O)O)c3sc(N4CCCCC4)nc3n2)cc1	/	0.7	-0.701	-5.1	-6.4	31.6	/
O=C(CN1CCN(Cc2ccccc2Cl)C1=O)NC1CCCCCCC1	-2.64*	0.9	/	20.2	11.2	12.4	0.0573*
CCOc1c2ccc(C(=O)NCc3ccco3)cc2nn1CC	-0.425	0.9	0.845	-1.9	12.7	9.6	/
COc1ccc(C(=O)O)cc1S(=O)(=O)NCCN(C)C	/	/	0.388	/	/	/	/
C(=N\Nc1nc2ccccc2[nH]1)/c1cccc2nccnc12	/	/	0.25	/	/	/	/
COc1ccccc1N1CCN(C(=O)c2ccc3[nH]c4c(c3c2)CCCC4)CC1	/	0.8	0.236	9.3	38.5	15.0	/
Cc1c(Cl)c([N+](=O)[O-])nn1Cc1ccc(C(=O)Nc2ccc(Cl)cn2)o1	-0.166	0.8	-0.727	14.2	30.2	23.8	/
COc1cc(/C=C(/C(=O)c2cccs2)c2nc3ccccc3[nH]2)ccc1O	/	0.7	-1.31	100.3*	31.0	25.1	0.0553*
COc1cc(/C=N/N2C(=O)C3C4C=CC(CC4)C3C2=O)ccc1O (stereo not given)	1.05	1	0.646	-5.4	11.2	2.2	/
CCCN1C(=O)/C(=C/c2c(NCCCOC(C)C)nc3c(C)cccn3c2=O)SC1=S	/	0.9	-0.0627	-7.1	-4.8	5.3	0.0546*
Cc1ccc2nc(SCc3ccc([N+](=O)[O-])cc3)nc(C)c2c1	/	0.8	0.238	-3.6	0.5	17.4	/
CCOC(=O)c1cc(=O)c2ccc(OCC(=O)Nc3ccccc3)cc2o1	/	/	0.586	/	/	/	/
O=C(c1ccc2c(c1)OCCCO2)N1CCCCC1	/	/	0.772	/	/	/	/
O=C(Nc1cccc(N2C(=O)C3C4C=CC(C4)C3C2=O)c1)c1cccs1 (stereo not given)	0.857	0.9	-0.126	-3.3	-20.4	9.1	/
